Measured values pooled from the literature.
Protocols differ between the studies behind these lines.
Read-out: cell growth or viability

| SMILES | cell line | method | time | endpoint | result |
| --- | --- | --- | --- | --- | --- |
| CCc1ncn(CC(c2c[nH]c3ccc(C)cc23)c2c[nH]c3ccc(C)cc23)c1C(=O)OC | DH82 | MTS | 24 h | CC50 | > 20 µM |
| CC(=O)OC1c2c(ccc3ccc(=O)oc23)OC(C)(C)C1OC(=O)C(C)(O)C(C)O (centres unmarked) | HCT-116 | WST-1 | – | IC50 | 16.1 µM |
| CCOC(=O)c1c(C)ncn1CC(c1cn(C)c2ccc([N+](=O)[O-])cc12)c1cn(C)c2ccc([N+](=O)[O-])cc12 | DH82 | MTS | 24 h | CC50 | > 20 µM |
| COC(=O)[C@]1(O)C[C@@H](O)[C@@H](O)[C@H](OC(=O)/C=C/c2ccc(O)c(O)c2)C1 | HCT-116 | WST-1 | – | IC50 | 30.8 µM |
| COc1cc2c(OC)nc3c4cc5c(cc4cc(OC(C)=O)c3c2cc1OC)OCO5 | HCT-116 | MTT | – | GI50 | 1.3 µM |
| CC[C@H](C)C(=O)O[C@H]1C[C@H](O)C=C2C=C[C@H](C)[C@H](CC[C@@H](O)C[C@@H](O)CC(=O)O)[C@H]21 | HCT-116 | SRB | 72 h | IC50 | 3.52 µM |
| COC(=O)c1c(C)ncn1CC(c1c[nH]c2cc(Br)ccc12)c1c[nH]c2cc(Br)ccc12 | DH82 | MTS | 24 h | CC50 | > 20 µM |
| C/C=C(/C)C(=O)O[C@@H]1[C@H](OC(C)=O)c2c(ccc3ccc(=O)oc23)OC1(C)C | HCT-116 | WST-1 | – | IC50 | 55.8 µM |
| O=c1[nH]cc(F)c(=O)[nH]1 | AGS | crystal violet | 72 h | CC50 | 769 µM |
| COc1cc2c(OC)nc3c4cc5c(cc4cc(OCCN4CCC(N6CCCCC6)CC4)c3c2cc1OC)OCO5 | HCT-116 | MTT | – | GI50 | 11 µM |
| COc1ccc(S(=O)(=O)ON=C2C=C(C)C(=O)C(C)=C2)cc1 | HCT-116 | – | – | CC50 | 7.4 µM |
